Measured values as given in PubChem BioAssay AID624268 (The Scripps Research Institute Molecular Screening Center, 2012).
Out of some 360,000 compounds screened, about 1,500 (0.42%) were called active.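 The calls were made as follows: active = inhibition above a per-plate cutoff of the control wells' mean inhibition plus 3 SD (cut at about 5.5% in these data); inactive = the rest.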 For the sample, actives were picked, then their nearest neighbours and some compounds at random.

system: methionyl-tRNA synthetase (Trypanosoma brucei brucei); assay: inhibition of trypanosome methionyl-tRNA synthetase – biochemical, luminescence, primary screen (AID 624268);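 also: 0% = DMSO wells median and 100% = median of wells with control inhibitor compound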; settings: purified T. brucei MetRS, ATP depletion, Kinase-Glo luminescence; at 11.9 µM; stronger effect = higher value
Method in brief: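 Measured by: Kinase-Glo luciferase luminescence reporting remaining unconsumed ATP. Material: purified T. brucei MetRS enzyme. Doses: 11.9 µM compound single dose, 0.9% DMSO. Medium: HEPES buffer containing pyrophosphatase, BSA, spermine, DTT. Times: 15 min preincubation, 2 h reaction, all 25 °C. Reagent: methionine, ATP and bulk E. coli tRNA.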

| Structure (SMILES) | inhibition |
| --- | --- |
| CCC(=O)N1CCC(C)(C(=O)Nc2cc(OC)c(OC)c(OC)c2)C1 (configuration not stated) | 0.06% (inactive) |
| c1ccc(CN=C2Nc3ccccc3CS2)nc1 | 11.2% (active) |
| OCCNc1nc2ccccc2n1-c1ncnc2sc3c(c12)CCC3 | 22.8% (active) |
| Cc1ccccc1OCC(=O)NNC(=O)c1ccc(-n2cncn2)c([N+](=O)[O-])c1 | 8.29% (active) |
| CCc1nc(C)cn1S(=O)(=O)c1cc([N+](=O)[O-])ccc1Cl | -0.04% (inactive) |
| Cc1ccc(NC(=O)C(C)c2cccc(C(=O)c3ccccc3)c2)cc1 (configuration not stated) | 67.8% (active) |
| O=C(NCc1cccnc1)Nc1cccc(NC(=O)NCc2cccnc2)c1F | -1.05% (inactive) |
| CSc1nsc(NC(=O)Nc2ccccc2)n1 | 19.9% (active) |
| CCN1CCN(c2ccc([N+](=O)[O-])cc2C(=O)c2ccc(Cl)cc2)CC1 | -0.26% (inactive) |
| CCO[C@@H]1OC(C(=O)NCc2nc3ccccc3[nH]2)=C[C@H](C2CCCCC2)[C@H]1CCCO | 15.3% (active) |
| O=C(CSc1nnc(-c2c[nH]c3ccccc23)o1)c1ccccc1 | 0.1% (inactive) |
| Cc1ccc(C(=O)Nc2ccc(C)c(S(=O)(=O)N(C)C)c2)s1 | -0.69% (inactive) |
| CCCC(NC(=O)c1ccco1)c1nc2ccccc2[nH]1 (configuration not stated) | 0.25% (inactive) |
| O=C1CCCN1CCCNc1ncnc2c1[nH]c1ccccc12 | 37.3% (active) |
| COc1cc(C2C(C#N)=C(C)NC3=C2C(=O)CC(C)(C)C3)ccc1O (configuration not stated) | -1.19% (inactive) |
| O=C(Nc1ccccc1)c1ccccc1Br | 0.92% (inactive) |
| CC(=N\NC(=O)c1cc(Br)ccc1O)/C(=N/O)C(=O)Nc1ccccc1 | 7.43% (active) |
| CCN=c1sc(C(=O)Nc2ccccc2)c(C)n1CC | 0.54% (inactive) |
| O=C(COc1ccccc1F)NNC(=O)c1ccc(N2CCCCC2)c([N+](=O)[O-])c1 | -0.55% (inactive) |
| CCOC(=O)C(=CNNc1ccsc1C(=O)OC)C(=O)OCC | 0.74% (inactive) |
| C[C@@H]1CN([C@H](C)CO)C(=O)CCCn2cc(nn2)CO[C@H]1CN(C)S(C)(=O)=O | -1.67% (inactive) |
| COc1ccc(NC2CCCN(C(=O)c3ccncc3)C2)cc1 (configuration not stated) | -0.58% (inactive) |
| Cc1nn(C)c(Oc2ccc(Cl)cc2)c1C=O | -0.76% (inactive) |

| Structure (SMILES) | inhibition |
| --- | --- |
| Cc1ccc(S(=O)(=O)N(C)C)cc1NC(=O)c1ccc(-n2cncn2)c([N+](=O)[O-])c1 | 41% (active) |
| Cn1c(NN)nc2sc3c(c2c1=O)CCC3 | -0.59% (inactive) |
| CC1(C)CC(=O)C=C(c2cccc3c2Oc2ccccc2S3)C1 | -0.11% (inactive) |
| COC(=O)[C@H](CCSC)NC(=O)Nc1ccc(OC)cc1 | -0.05% (inactive) |
| COc1ccc(-n2c(SCC(=O)NCc3cccs3)nnc2-c2ccoc2C)cc1 | -0.5% (inactive) |
| COc1cccc(CC2(CO)CCN(Cc3cnc(-c4cccc(C)c4)nc3)CC2)c1 | -0.01% (inactive) |
| Clc1ccc(-c2cc(C3CCNCC3)[nH]n2)c(Cl)c1 | 39.1% (active) |
| COCCN1C(=O)N(c2ccc(Cl)cc2)C(=O)C1CC(=O)Nc1cc(OC)cc(OC)c1 (configuration not stated) | 0.28% (inactive) |
| Cn1c(N)c(C(=O)COC(=O)c2cccc(S(=O)(=O)N3CCOCC3)c2)c(=O)n(C)c1=O | 0.03% (inactive) |
| Cc1ccc(CC2CC(=O)N(c3ccc4c(c3)OCCO4)C2=O)cc1 (configuration not stated) | -0.24% (inactive) |
| c1ccc2cc3[nH]c(CN4CCCCC4)nc3cc2c1 | 7.35% (active) |
| O=C(Nc1ccc(N2CCOCC2)cc1)c1cccc2c(-c3ccc(F)c(F)c3)coc12 | -0.14% (inactive) |
| O=Cc1c(NCCCN2CCCC2=O)c2ccccc2[nH]c1=O | -0.57% (inactive) |
| C[C@H]1CN([C@@H](C)CO)C(=O)c2cc(-c3ccccc3F)cnc2O[C@H]1CN(C)C(=O)C1CCOCC1 | -1.85% (inactive) |
| Cc1cc(C)cc(NC(=O)CSc2ccccc2)c1 | -0.78% (inactive) |
| O=C(Nc1ccc(Cl)cc1)N1CCc2[nH]c3ccccc3c2C1 | 64.1% (active) |
| CC(C)CNC(=O)C1CCCN(S(=O)(=O)c2ccc(-n3cnnn3)cc2)C1 (configuration not stated) | -0.29% (inactive) |
| CC(=O)C1(C)N(O)C(C)(C)C(c2cccs2)=[N+]1[O-] (configuration not stated) | -1.27% (inactive) |
| O=C(COC(=O)c1ccc(F)cc1F)Nc1ncccn1 | 0.09% (inactive) |
| CCCCn1c(-c2cccc(C)c2)nc2cc3[nH]c(=O)c(C(C)C)nc3cc21 | -0.06% (inactive) |
| Cc1cc(/C=N/n2cnnc2)c(C)n1-c1ccc2ncccc2c1 | 0.03% (inactive) |
| NC(=S)NN=Cc1ccc(OC(=O)COc2cc(Cl)c(Cl)cc2Cl)cn1 | 0.02% (inactive) |
| c1ccc(-c2ccc3c(c2)NC(C2Nc4cc(-c5ccccc5)ccc4O2)O3)cc1 (configuration not stated) | -0.77% (inactive) |

| Structure (SMILES) | inhibition |
| --- | --- |
| Brc1ccc(-c2nn[nH]n2)cc1 | 0.2% (inactive) |
| NC1=NC(=O)S/C1=C\c1ccc(O)cc1 | 22.9% (active) |
| CC(C)CCNC(=O)C1CCCN(S(=O)(=O)c2ccc(F)cc2)C1 (configuration not stated) | -0.46% (inactive) |
| Cc1cc(C(=O)NNC(=O)c2cccc(S(=O)(=O)N3CCOCC3)c2)c2ccccc2n1 | -0.24% (inactive) |
| O=C(NCc1ccco1)c1sc2cccc(F)c2c1Cl | -1.04% (inactive) |
| CC(C)NC(=O)c1ccc(Sc2ccccc2)c([N+](=O)[O-])c1 | -1.54% (inactive) |
| CN(C)CCNC(=O)c1ccc(-c2cn3c(-c4ccc(Oc5ccccc5)cc4)cnc3cn2)cc1 | 0.12% (inactive) |
| COc1ccc(S(=O)(=O)N2CCOC2CNC(=O)C(=O)NCc2ccncc2)cc1C (configuration not stated) | -0.16% (inactive) |
| CC1(c2cccc([N+](=O)[O-])c2)CC(C)(C)N(C(=O)c2ccccc2)c2ccccc21 (configuration not stated) | 0.07% (inactive) |
| CCC(C(=O)Nc1ccc(C(C)C)cc1)c1ccccc1 (configuration not stated) | 0.33% (inactive) |
| NCCCCCC(=O)N/N=C/c1ccc2nccnc2c1 | -0.25% (inactive) |
| CCC(C)[C@H](NC(=O)N1c2ccccc2NC(=O)[C@@H]1C(C)C)C(=O)N[C@@H](Cc1ccccc1)C(=O)O (some centres not stated) | -1.81% (inactive) |
| COc1ccc(OC)c(NC(=O)Cn2c(=O)oc3ccccc32)c1 | -0.7% (inactive) |
| O=C(CC(=O)Nc1ccc(Cl)c(Cl)c1)N/N=C/c1ccc(O)cc1 | 10.6% (active) |
| O=S(=O)(c1ccccc1)c1nc(-c2ccccc2)oc1NCCCN1CCOCC1 | 0.27% (inactive) |
| O=c1c(-c2ccc(Cl)cc2)[n+]([O-])c2ccccc2n1OCc1nc2ccccc2[nH]1 | -0.49% (inactive) |
| CN(C(=O)CSc1nnc(-c2ccc(C(C)(C)C)cc2)n1C)C1CCS(=O)(=O)C1 (configuration not stated) | -0.23% (inactive) |
| O=S(=O)(c1ccccc1)N1CCC(c2ccccc2)CC1 | 0.06% (inactive) |
| Cc1oc(CC(C)C)c(CN2CCCC2)c1C(=O)O | -0.29% (inactive) |
| O=C(/C=C/c1cccs1)c1cc(Cl)ccc1OC(=O)N1CCOCC1 | -0.94% (inactive) |
| COc1ccc(NC(=O)C(NC(C)=O)C(=O)NCc2ccccc2Cl)cc1 (configuration not stated) | 7.6% (active) |
